Screens from PubChem BioAssay.
dFosB act: activators of delta FosB homodimer, primary screen, biochemical, fluorescence polarization, TAMRA-CDK5 oligo, single point. purified delta FosB; percent of positive-control signal above neutral wells. activation, % at 25 µM. 0.99% of 340,000 active. AID 493131, 2011;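 active means mean activation above about 17%, with every replicate also reaching it, limit read from the data, passing the limit was not always enough; inconclusive means only one of the two conditions met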
CDK5 inh: inhibitors of human CDK5/p35 kinase, primary screen, biochemical, single concentration. Cyclin-dependent kinase 5 (Homo sapiens) + Cyclin-dependent kinase 5 activator 1 (Homo …. Recombinant CDK5/p35, ADP-Glo luminescence, 60 min. inhibition, % at 10 µM. 0.01% of 330,000 active. AID 488839, 2010;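 active means highest replicate inhibition of at least 50% and at least 75% of replicates reaching 50%; inconclusive means only one of the two criteria met; inactive means both criteria failed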
Target sequence (Q00535 whole entry, looked up): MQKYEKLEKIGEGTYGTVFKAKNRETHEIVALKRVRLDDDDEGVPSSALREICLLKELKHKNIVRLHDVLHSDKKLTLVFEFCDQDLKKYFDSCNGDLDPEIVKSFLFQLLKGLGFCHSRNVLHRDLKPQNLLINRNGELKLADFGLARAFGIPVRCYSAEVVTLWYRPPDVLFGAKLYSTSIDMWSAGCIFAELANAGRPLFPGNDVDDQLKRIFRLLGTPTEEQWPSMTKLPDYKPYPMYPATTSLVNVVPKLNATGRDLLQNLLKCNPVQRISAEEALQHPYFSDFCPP
Target sequence (Q15078 whole entry, looked up): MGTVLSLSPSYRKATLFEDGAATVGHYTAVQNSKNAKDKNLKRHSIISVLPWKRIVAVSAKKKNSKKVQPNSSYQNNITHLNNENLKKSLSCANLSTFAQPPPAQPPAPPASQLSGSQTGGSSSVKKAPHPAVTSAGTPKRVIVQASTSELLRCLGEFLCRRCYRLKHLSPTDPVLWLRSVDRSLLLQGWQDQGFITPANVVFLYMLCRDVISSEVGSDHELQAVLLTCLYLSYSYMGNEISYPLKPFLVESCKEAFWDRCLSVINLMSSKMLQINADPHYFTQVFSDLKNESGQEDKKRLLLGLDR
C2C12 statin: suppressors of statin myotoxicity in C2C12 myotubes, primary screen, cell-based, single point, plate reader; 0.78% of 330,000 active; AID 602340, 2012; C2C12 myotubes + simvastatin, ATP luminescence, 48 h; scaled: DMSO 0, geranylgeraniol control 100; rescue of ATP level, % at 7.49 µM;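 active means mean ATP rescue above about 67%, or every replicate alone reaching that limit, limit read from the data, passing the limit was not always enough; inconclusive means no clear call, values can overlap the other calls; inactive means mean under the limit and some replicate under it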;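 further: myotubes were challenged with 10 µM simvastatin during compound exposure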
CAL PDZ FP-1: untagged CAL PDZ binding inhibitors, primary screen, biochemical, fluorescence polarization, HTS. Golgi-associated PDZ and coiled-coil motif-containing protein (Homo sapiens), Q9HD26. purified CAL PDZ, TMR-peptide fluorescence polarization, 1 h. inhibition, % at 24.9 µM. 0.92% of 300,000 active;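 active means mean inhibition of at least 30% with at least half of replicates also reaching 30%; inconclusive means no clear call, values can overlap the other calls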
CAL PDZ FP-2: CAL PDZ peptide-binding inhibitors, primary screen, biochemical, fluorescence polarization, Cer-tagged CAL PDZ, HTS; Golgi-associated PDZ and coiled-coil motif-containing protein (Homo sapiens), Q9HD26; purified CAL PDZ, TMR-peptide fluorescence polarization, 1 h; inhibition, % at 20 µM; 0.02% of 330,000 active; AID 504414, 2011;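 active means highest replicate inhibition of at least 40%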
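System: tagged CAL PDZ domain. Schedule: 1 h room-temperature incubation prior to read. Signal: fluorescence polarization (mP). Measure: percent inhibition from loss of millipolarization.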
S100A4 MyoIIA: inhibitors of S100A4-myosin IIA peptide binding, primary screen, biochemical, fluorescence polarization, TAMRA-MyoIIA peptide; AID 652163, 2013; inhibition, % at 10.7 µM; 0.14% of 360,000 active;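 active means mean inhibition of at least 70% across replicates, with every replicate also reaching that level; inconclusive means mean inhibition reaches 70% but some replicates fall short; inactive means mean inhibition below 70%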
Target sequence (P26447 whole entry, looked up): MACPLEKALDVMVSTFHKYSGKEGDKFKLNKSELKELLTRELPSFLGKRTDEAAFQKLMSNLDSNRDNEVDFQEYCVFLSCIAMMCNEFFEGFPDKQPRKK
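Compound dosing: one dose per compound; test system: human S100A4 monomer with TAMRA-labelled myosin IIA peptide; probe or stimulus: TAMRA-labelled myosin IIA heavy-chain peptide probe, 5 nM; medium: HEPES buffer with Ca2+, pH 7.2; schedule: 5 min incubation before reading; benchmarks: neutral control DMSO, positive control TFP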
Large screens that a line does not name were inactive. In the library only some 2% were active in any assay of this set; here they are far more common.

Nc1nnc(SCC(=O)Nc2cc(S(=O)(=O)N3CCOCC3)ccc2N2CCCC2)s1	CAL PDZ FP-1 68
Cc1cc(Br)cc(Cl)c1OC(=O)c1ccncc1	CAL PDZ FP-1 47
C=CCn1c(COc2ccc(Cl)cc2)nnc1SCC(=O)c1c(N)n(C)c(=O)n(C)c1=O	C2C12 statin 101
Cc1cc(=O)[nH]c(Nc2c(C)n(C)n(-c3ccccc3)c2=O)n1	C2C12 statin 124 (no result: S100A4 MyoIIA)
Cc1ccccc1OCC(=O)Nc1ccccc1C(=O)NC1CC1	none
CCOc1ccccc1NC(=O)C1CCCN(S(=O)(=O)c2ccc(OC)c(C)c2)C1 (stereo unspecified)	C2C12 statin 122 (no result: S100A4 MyoIIA)
COc1cc2c(cc1OC)C(c1ccccc1)NCC2 (stereo unspecified)	none (no result: CAL PDZ FP-2)
COC(=O)C1=C(C)NC(=O)NC1c1ccco1 (stereo unspecified)	none
COc1cc2ncnc(NCc3ccccc3)c2cc1OC	none (no result: S100A4 MyoIIA)
CCc1cc(C(=O)c2ccccc2)c(N)s1	none (no result: CAL PDZ FP-1)
Cc1ccc(NCC2(N=Cc3ccccc3)OC(CO)C(O)C2O)cc1 (stereo unspecified)	none
COc1ccc(NC(=O)N[C@@H]2C=C[C@@H](CC(=O)NC3CCC3)O[C@@H]2CO)cc1	none (no result: dFosB act, CDK5 inh, CAL PDZ FP-1, CAL PDZ FP-2)
O=C(Nc1cccc(C(=O)O)c1)/C(=C/c1ccc([N+](=O)[O-])cc1)NC(=O)c1ccccc1	none (no result: C2C12 statin, CAL PDZ FP-1)
CCC(C)c1ccc(C2C3=C(Nc4nc(N)[nH]c(=O)c42)c2ccccc2C3=O)cc1 (stereo unspecified)	dFosB act 33
CCOc1ccc2cc(S(=O)(=O)N3CCCCC3)ccc2c1	CAL PDZ FP-1 60
CCn1c(/C=C/N(C(C)=O)c2ccccc2)[n+](CC)c2ccc(Cl)cc21	none (no result: C2C12 statin)
CC(=O)N1CCc2cc(S(=O)(=O)NCCCN3CCN(Cc4ccccc4)CC3)ccc21	none (no result: CAL PDZ FP-1, S100A4 MyoIIA)
CCCn1nc(C(=O)Nc2nc(-c3ccccn3)cs2)c2ccccc2c1=O	none
CC(C)CC(C(=O)Nc1oc(-c2ccco2)c(-c2ccco2)c1C#N)N1C(=O)c2ccccc2C1=O (stereo unspecified)	C2C12 statin 117 (no result: S100A4 MyoIIA)
C[C@H]1CN([C@@H](C)CO)C(=O)c2cc(NC(=O)CCCN(C)C)ccc2O[C@@H]1CN(C)Cc1ccc2c(c1)OCO2	none (no result: dFosB act, CDK5 inh, C2C12 statin, CAL PDZ FP-1, CAL PDZ FP-2)
COc1ccc(CNc2ncnc3cc(OC)c(OC)cc23)cc1	C2C12 statin 111 (no result: S100A4 MyoIIA)
CCC(=O)N1CCc2cc(S(=O)(=O)NCCC(=O)NCc3ccc(F)cc3)ccc21	CAL PDZ FP-1 37
Fc1cccc2sc(N3CCCCC3)nc12	CAL PDZ FP-1 37 (no result: CDK5 inh, C2C12 statin, S100A4 MyoIIA)
NC(=S)NN=C1c2cc(OCCN3CCOCC3)ccc2-c2ccc(OCCN3CCOCC3)cc21	dFosB act 39 (no result: C2C12 statin)
C=CC(=O)Nc1ccc(Nc2nc(NC3CCC(N(C)C)CC3)nc3c2ncn3C(C)C)cc1 (stereo unspecified)	dFosB act inconclusive, CDK5 inh 95 (no result: S100A4 MyoIIA)
CCC1=C(CC2NCCc3ccccc32)CC2c3cc(OC)c(OC)cc3CCN2C1 (stereo unspecified)	none (no result: C2C12 statin)
CCOc1ccccc1NC(=O)C1CCN(C(=O)Cc2ccccc2)CC1	CAL PDZ FP-1 56 (no result: C2C12 statin)
Cc1cccc(-c2nc(N)nc(N)n2)c1	CAL PDZ FP-1 34 (no result: C2C12 statin)
Cc1cc(=O)[nH]c(SCC(=O)Nc2c(C)n(C)n(-c3ccccc3)c2=O)n1	none (no result: CAL PDZ FP-1)
COc1cc(C2Nc3ccc4ncccc4c3C3=C2C(=O)CC(C)(C)C3)cc(OC)c1O (stereo unspecified)	none (no result: C2C12 statin, S100A4 MyoIIA)
COc1ccc(-c2cc(C(=O)Nc3ccc4c(c3)OCO4)no2)cc1	none
O=C(CSc1nnc(NC(=O)c2ccco2)s1)Nc1ccc2c(c1)OCCO2	dFosB act 66
CCN(CC)c1ccc(C2NC(=O)NC(C)=C2C(=O)Nc2ccccc2)cc1 (stereo unspecified)	none
N#C/C(C(=O)N1CCCCC1)=C1/N=C(NC(=O)c2ccc(F)cc2)c2ccccc21	C2C12 statin 86
O=C(Cn1nc(-c2ccccc2)ccc1=O)Nc1ccc(N2CCN(C(=O)c3ccccc3)CC2)cc1	none (no result: C2C12 statin, S100A4 MyoIIA)
O=C(CC1C(=O)NCCN1C(=O)Nc1ccccc1)Nc1cc(Cl)ccc1Cl (stereo unspecified)	none (no result: C2C12 statin)
COc1ccc(CC(=O)Nc2c(C(=O)N3CCN(c4ncccn4)CC3)oc3ccccc23)cc1	CAL PDZ FP-1 43
N=C1/C(=C\c2ccc(-c3cccc(Cl)c3)o2)C(=O)N=C2SC=C(c3ccccc3)N12	none (no result: C2C12 statin)
COc1ccc(Cc2nc(C(=O)Nc3ccc(OC)cc3)cs2)cc1	C2C12 statin 122 (no result: S100A4 MyoIIA)
COc1ccccc1S(=O)(=O)N1CC[C@H]2[C@H](CO)Nc3ccc(-c4ccc(C#N)cc4)cc3[C@H]21	none (no result: dFosB act, CDK5 inh, CAL PDZ FP-1, CAL PDZ FP-2)
CCNC(=O)C[C@@H]1CC[C@@H](NS(=O)(=O)c2ccc(F)cc2)[C@H](CO)O1	S100A4 MyoIIA 96 (no result: dFosB act, CDK5 inh, CAL PDZ FP-1, CAL PDZ FP-2)
CN(C)CCCn1c(=S)[nH]c2ccccc2c1=O	none
CNc1cc(-n2nc(C)cc2-c2ccccc2)ncn1	none (no result: S100A4 MyoIIA)
COc1cccc(N2C(=O)CC(NNC(=O)c3cccs3)C2=O)c1 (stereo unspecified)	none (no result: C2C12 statin)
O=C(COC(=O)c1cc([N+](=O)[O-])ccc1N1CCOCC1)c1ccc(OC(F)F)cc1OC(F)F	none
C=CCn1c(=O)[nH]c(=O)c2c(N)c(C(=O)c3ccc(OC)cc3)sc21	C2C12 statin 135
CCCCC(=O)NCCc1cc2c(C)ccc(C)c2[nH]c1=O	none (no result: CAL PDZ FP-1)
NC(=O)[C@@H]1CCCN1C(=O)c1ccc2oc(CCc3ccccc3)nc2c1	none
CN(C)CCCN(C(=O)c1ccc2c(c1)OCCO2)c1nc2cc3c(cc2s1)OCO3	none
COc1ccc(-n2c(CNC(=O)COc3ccccc3)n[nH]c2=S)cc1	CAL PDZ FP-1 41
COc1ccc(-c2[nH]ncc2CNCC(C)(C)N2CCOCC2)cc1F	C2C12 statin 88
CCc1ccc(CNC(=O)c2ccc(NC(=O)C3=CSCCO3)cc2)cc1	dFosB act 23
Cc1cccc(C(=O)Nc2sc(-c3ccccc3)cc2C(=O)O)c1	CAL PDZ FP-1 42.9
O=C(O)CCSCCC(=O)O	C2C12 statin 90.6
Cc1cccc(C)c1NC(=O)C(NC=O)c1ccccc1 (stereo unspecified)	none (no result: S100A4 MyoIIA)
CCc1cc(-c2nnn(CCC3COCCO3)c2CC)ccc1-c1cn(CCc2c[nH]c3ccccc23)nn1 (stereo unspecified)	none (no result: dFosB act, CDK5 inh, CAL PDZ FP-1, CAL PDZ FP-2)
